These results are taken from ChEMBL document CHEMBL1139225, “Metabolism-based identification of a potent thrombin receptor antagonist” (J Med Chem, 2007).

A word on the IC50: it is the concentration at which inhibition is half-maximal. In general, AUC(0-t) refers to the area under the concentration-time curve up to a stated or last time point. What is called AUC is concentration integrated over time. The term Cmax denotes the maximum level reached in the sampled fluid or tissue. Broadly, the Ki is the equilibrium dissociation constant of an inhibitor or competing ligand from its target. One may read the bioavailability as dose-corrected exposure relative to a reference, in per cent. For orientation: inhibition in vivo means the change of the read-out against control, counted positive when it falls. Broadly, the solubility is how much of the substance goes into solution per volume.

Data set [1] has as its target T1, Proteinase-activated receptor 1 (Homo sapiens, UniProt P25116).
T1 sequence (P25116 whole entry): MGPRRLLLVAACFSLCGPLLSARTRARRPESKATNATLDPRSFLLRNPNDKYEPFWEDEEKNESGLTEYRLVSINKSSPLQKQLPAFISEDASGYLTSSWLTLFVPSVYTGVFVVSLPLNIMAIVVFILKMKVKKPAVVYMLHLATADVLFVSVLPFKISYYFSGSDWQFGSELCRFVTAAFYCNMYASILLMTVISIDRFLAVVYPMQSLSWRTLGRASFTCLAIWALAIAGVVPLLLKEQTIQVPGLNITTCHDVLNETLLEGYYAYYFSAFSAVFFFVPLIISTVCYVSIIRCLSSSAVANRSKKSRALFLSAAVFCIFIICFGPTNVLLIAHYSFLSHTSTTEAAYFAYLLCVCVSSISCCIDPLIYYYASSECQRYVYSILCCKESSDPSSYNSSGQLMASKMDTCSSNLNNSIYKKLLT
Put plainly: Displacement of [3H]haTRAP from PAR1 in human platelet membrane. It is filed as cell membranes. In general terms: Displacement assays read how much labelled ligand stays bound in the presence of the test substance.

Data set [2] can be described thus: AUC (0-24h) in Sprague-Dawley rat at 300 mg/kg, po after 1 day. Particulars: plasma. Format: ADME, organism-based. Set-up: time < 24 hr, dose 300 mg/kg, route oral. Put shortly: (§1)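 Fed male Sprague Dawley rats, four per group, given the compound orally once daily for 10 consecutive days in 0.4% methylcellulose (100 and 300 mg/kg groups). On day 1 and day 10, plasma concentrations of parent and hydroxylated metabolites were measured at 1, 2, 4, 8, 12 and 24 h, giving AUC(0-24 h) and Cmax.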

A short description of data set [3]: AUC (0-24h) in Sprague-Dawley rat at 300 mg/kg, po after 10 days. Format: ADME, organism-based. The following applies: plasma. Set-up: time < 24 hr, dose 300 mg/kg, route oral. The method in brief: as §1
Data set [4] in a line: Cmax in Sprague-Dawley rat at 300 mg/kg, po after 1 day. Also on record: dose 300 mg/kg, route oral. It is filed as ADME, organism-based. Particulars: in vivo. Put shortly: as §1
A short description of data set [5]: Cmax in Sprague-Dawley rat at 300 mg/kg, po after 10 days. It is filed as ADME, organism-based. Also on record: dose 300 mg/kg, route oral. The following applies: in vivo. Put shortly: as §1
Data set [6] can be described thus: AUC (0-6h) in rat after oral administration. It is filed as ADME, organism-based. Also on record: time < 6 hr, route oral. Particulars: plasma.
Data set [7] can be described thus: Plasma concentration in cynomolgus monkey at 24 hrs. It is filed as ADME, organism-based, Macaca fascicularis. Put shortly:
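Cynomolgus monkeys were given an oral dose of 3 mg/kg in 0.4% methylcellulose. Plasma was sampled at 6 and 24 h and analysed by LC-MS/MS.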

The subject of data set [8] is Platelet. Put plainly: Inhibition of haTRAP-induced platelet aggregation in cynomolgus monkey at 3 mg/kg. It is filed as functional, organism-based. Also on record: dose 3 mg/kg. Particulars: Macaca fascicularis. Put shortly:
(§2)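 Ex-vivo assay in cynomolgus monkeys. The compound was given orally as a single dose (1 mg/kg or 3 mg/kg in 20% HPβCD). Platelet aggregation induced by haTRAP was then measured in samples taken after dosing, at time points up to 24 h.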

Data set [9] is described as follows: Inhibition of thrombin-mediated activation of calcium transients in human CASMC. Format: functional. The method in brief: (§3)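 Human coronary artery smooth muscle cells were loaded with the fluorescent calcium dye Fluo-3, and intracellular calcium was read on a fluorometric imaging plate reader. Thrombin served as the agonist in the inhibition format. For the agonist check, cells were treated with the compound alone.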

Data set [10] in a line: Inhibition of thrombin-stimulated [3H]thymidine incorporation in human CASMC. Format: functional. Put shortly:
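Human coronary artery smooth muscle cells were stimulated with thrombin. [3H]thymidine incorporation was measured, and an apparent Ki was derived.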
(In general: Incorporation of labelled thymidine or its analogues reports DNA synthesis.)

The nature of data set [11]: Inhibition of haTRAP-induced human platelet aggregation. It is filed as functional, cell-based. The method in brief: (§4)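 Washed platelets from healthy human donors who had been aspirin-free for 7 days were preincubated with the compound for 1 h. Aggregation was then triggered by 0.3 µM haTRAP, or by ADP for the specificity test. IC50 was derived for the haTRAP response.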

A short description of data set [12]: Oral absorption in cynomolgus monkey. It is filed as ADME, organism-based, Macaca fascicularis. The following applies: in vivo.
The nature of data set [13]: Bioavailability in cynomolgus monkey. It is filed as ADME, organism-based, Macaca fascicularis. Particulars: in vivo.
Data set [14] has as its target Cytochrome P450 2D6 (Homo sapiens, UniProt P10635). Put plainly: Inhibition of cytochrome P450 2D6 in human liver microsomes up to 10 uM. Format: ADME, Microsome. Put shortly: (§5)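 Human liver microsomes. The compound was tested at concentrations up to 10 µM for inhibition of CYP2D6, 3A4, 2C9 and 2C19.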
A general note: Microsomes from liver hold many membrane-bound enzymes, among them those of drug oxidation.

Data set [15] concerns the target Cytochrome P450 3A4 (Homo sapiens, UniProt P08684). Put plainly: Inhibition of cytochrome P450 3A4 in human liver microsomes up to 10 uM. Format: ADME, Microsome. Put shortly:
as §5

Data set [16] addresses Cytochrome P450 2C9 (Homo sapiens, UniProt P11712). Put plainly: Inhibition of cytochrome P450 2C9 in human liver microsomes up to 10 uM. Format: ADME, Microsome. Put shortly: as §5
In data set [17] the target is Cytochrome P450 2C19 (Homo sapiens, UniProt P33261). Put plainly: Inhibition of cytochrome P450 2C19 in human liver microsomes up to 10 uM. It is filed as ADME, Microsome. The method in brief:
as §5

A short description of data set [18]: AUC (0-24h) in cynomolgus monkey at 1 mg/kg, po. It is filed as ADME, organism-based, Macaca fascicularis. Set-up: time < 24 hr, dose 1 mg/kg, route oral. Particulars: plasma. The method in brief: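 Cynomolgus monkeys received a single oral dose of 1 mg/kg in 20% HPβCD. Blood levels were followed at various time points afterwards.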
Data set [19] relates to Platelet. Put plainly: Inhibition of haTRAP-induced platelet aggregation in cynomolgus monkey at 1 mg/kg after 6 hrs. It is filed as functional, organism-based. Also on record: dose 1 mg/kg. Particulars: Macaca fascicularis. Put shortly:
as §2

The nature of data set [20]: Inhibition of haTRAP-induced platelet aggregation in cynomolgus monkey at 1 mg/kg after 24 hr. It is filed as functional. Particulars: Macaca fascicularis. The method in brief:
as §2

Data set [21] has as its system Platelet. Put plainly: Inhibition of ADP-induced human platelet aggregation. It is filed as functional, cell-based. The method in brief:
as §4

The species named for data set [22] is Homo sapiens. Put plainly: Effect on elevation of calcium level in human CASMC. Format: functional. The method in brief: as §3
Data set [23] can be described thus: AUC (0-6h) in rat at 10 mg/kg, po. Also on record: time < 6 hr, dose 10 mg/kg, route oral. The following applies: plasma. It is filed as ADME, organism-based. Put shortly:
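Rat oral pharmacokinetics at 10 mg/kg dosed in 20% HPβCD. Plasma exposure was reported as AUC(0-6).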

Data set [24] in a line: Solubility of the compound. It is filed as physicochemical.

Structures are written as SMILES. ≈ marks a conversion by molar mass, not a printed value. Calls of active or inactive are those of the source. No cut-off for these calls is given here.

Sequence of Cytochrome P450 2C9 (P11712 whole entry): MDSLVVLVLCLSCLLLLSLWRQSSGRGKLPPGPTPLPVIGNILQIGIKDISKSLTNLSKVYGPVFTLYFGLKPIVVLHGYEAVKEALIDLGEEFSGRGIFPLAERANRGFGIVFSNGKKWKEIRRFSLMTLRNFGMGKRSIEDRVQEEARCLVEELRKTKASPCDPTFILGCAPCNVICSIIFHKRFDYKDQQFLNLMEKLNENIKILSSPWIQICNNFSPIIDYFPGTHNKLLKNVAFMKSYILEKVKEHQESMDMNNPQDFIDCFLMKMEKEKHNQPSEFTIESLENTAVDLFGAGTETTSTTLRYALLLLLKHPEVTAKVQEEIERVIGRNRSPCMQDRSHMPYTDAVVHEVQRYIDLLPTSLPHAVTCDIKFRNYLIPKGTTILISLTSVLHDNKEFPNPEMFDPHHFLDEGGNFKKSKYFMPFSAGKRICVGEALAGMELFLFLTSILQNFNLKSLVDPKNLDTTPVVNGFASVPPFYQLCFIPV
Sequence of Cytochrome P450 2C19 (P33261 whole entry): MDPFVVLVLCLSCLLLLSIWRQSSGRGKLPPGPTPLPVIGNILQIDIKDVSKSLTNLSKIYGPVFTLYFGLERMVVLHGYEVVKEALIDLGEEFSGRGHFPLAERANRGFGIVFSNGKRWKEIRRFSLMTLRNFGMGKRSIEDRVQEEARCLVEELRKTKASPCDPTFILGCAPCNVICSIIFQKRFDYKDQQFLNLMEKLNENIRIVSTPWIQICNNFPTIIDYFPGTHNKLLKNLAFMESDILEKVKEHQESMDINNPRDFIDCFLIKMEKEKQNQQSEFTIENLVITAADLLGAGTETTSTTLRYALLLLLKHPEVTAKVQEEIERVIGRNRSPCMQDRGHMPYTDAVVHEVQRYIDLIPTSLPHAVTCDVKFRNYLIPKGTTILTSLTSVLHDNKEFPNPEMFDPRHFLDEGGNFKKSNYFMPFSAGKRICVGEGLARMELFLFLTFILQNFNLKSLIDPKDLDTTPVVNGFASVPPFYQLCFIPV
Sequence of Cytochrome P450 3A4 (P08684 whole entry): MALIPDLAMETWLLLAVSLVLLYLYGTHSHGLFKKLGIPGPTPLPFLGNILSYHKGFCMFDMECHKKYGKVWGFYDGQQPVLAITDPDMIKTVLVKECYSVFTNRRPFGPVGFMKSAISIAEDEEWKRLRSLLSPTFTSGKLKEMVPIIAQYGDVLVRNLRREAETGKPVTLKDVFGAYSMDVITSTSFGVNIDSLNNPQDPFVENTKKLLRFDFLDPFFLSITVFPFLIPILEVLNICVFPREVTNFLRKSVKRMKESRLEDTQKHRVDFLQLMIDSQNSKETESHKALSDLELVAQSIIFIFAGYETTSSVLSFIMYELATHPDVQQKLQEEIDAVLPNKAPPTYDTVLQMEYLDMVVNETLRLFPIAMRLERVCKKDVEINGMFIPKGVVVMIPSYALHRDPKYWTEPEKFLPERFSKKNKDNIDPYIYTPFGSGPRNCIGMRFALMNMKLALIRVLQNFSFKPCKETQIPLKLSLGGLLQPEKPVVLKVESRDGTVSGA
Sequence of Cytochrome P450 2D6 (P10635 whole entry): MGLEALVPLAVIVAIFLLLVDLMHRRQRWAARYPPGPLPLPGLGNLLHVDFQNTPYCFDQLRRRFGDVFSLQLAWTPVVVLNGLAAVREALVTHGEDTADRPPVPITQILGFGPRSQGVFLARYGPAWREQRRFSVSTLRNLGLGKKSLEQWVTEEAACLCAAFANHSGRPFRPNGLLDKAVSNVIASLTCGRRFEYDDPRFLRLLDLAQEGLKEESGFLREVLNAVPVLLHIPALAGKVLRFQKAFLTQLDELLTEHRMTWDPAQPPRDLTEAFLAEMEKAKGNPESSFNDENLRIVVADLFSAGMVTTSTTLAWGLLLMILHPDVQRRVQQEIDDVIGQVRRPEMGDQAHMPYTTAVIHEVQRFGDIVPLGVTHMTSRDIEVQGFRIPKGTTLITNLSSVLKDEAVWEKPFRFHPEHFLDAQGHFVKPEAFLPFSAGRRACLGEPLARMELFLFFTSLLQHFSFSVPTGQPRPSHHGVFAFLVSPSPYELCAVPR

In turn, `C[C@H]1OC(=O)[C@@H]2C[C@@H]3CC[C@@H](O)C[C@H]3[C@H](/C=C/c3ccc(-c4cccc(C(F)(F)F)c4)cn3)[C@H]12` came in with an IC50 in data set [1] of 481 nM.

For the compound `Cc1cccc(-c2ccc(/C=C/[C@H]3[C@@H]4CC[C@@H](O)C[C@H]4C[C@H]4C(=O)O[C@H](C)[C@@H]34)nc2)c1`, in data set [1], the IC50 came to 147 nM.

`C[C@H]1OC(=O)[C@@H]2C[C@H]3[C@@H](CCC[C@@H]3O)[C@H](/C=C/c3ccc(-c4cccc(C(F)(F)F)c4)cn3)[C@H]12` returned an IC50 in data set [1] of 41 nM. For the same compound, in [2], the exposure AUC(0-t) at 24 h worked out at 49000 ng·h/mL. Besides, the AUC at 24 h in data set [3] turned out to be 150000 ng·h/mL. Also, the peak concentration (Cmax) came to 29000 ng/mL in [4] and 79000 ng/mL in data set [5]. Moreover, the AUC(0-t) at 6 h in [6] came out at 5760 ng·h/mL. The same compound returned a concentration at 24 h in [7] of 160 ng/mL.

Turning to `Cc1cccc(-c2ccc(/C=C/[C@H]3[C@@H]4CCC(F)(F)C[C@H]4C[C@H]4C(=O)O[C@H](C)[C@@H]34)nc2)c1`, the IC50 in [1] is 80 nM.

The compound `C[C@H]1OC(=O)[C@@H]2C[C@@H]3C[C@H](O)CC[C@H]3[C@H](/C=C/c3ccc(-c4ccccc4F)cn3)[C@H]12` registered a 50% inhibitory concentration (IC50) in data set [1] of 72 nM.

Regarding `C[C@H]1OC(=O)[C@@H]2C[C@@H]3C[C@H](O)CC[C@H]3[C@H](/C=C/c3ccc(-c4cccc(C(F)(F)F)c4)cn3)[C@H]12`, the result in data set [8] and in [19] was Active. For the same compound, the inhibition constant Ki in [9] was 85 nM; in data set [10] it was 22 nM; in data set [1], 11 nM. Further, the half-maximal inhibitory concentration (IC50) in data set [11] came to 60 nM; in data set [1] it was 17 nM. Also, the Fa in data set [12] stood at 92%. Moreover, the bioavailability in [13] amounted to 89%. Also, the Activity result in data set [14], in data set [15], in data set [16] and in [17] was “Not Active” in each case. Further, the values for the exposure AUC(0-t) at 24 h in data set [2] and in data set [18] were 93000 ng·h/mL and 3060 ng·h/mL, respectively. The same compound gave an AUC at 24 h in data set [3] of 41000 ng·h/mL. Moreover, the values for the Cmax in data set [4] and in data set [5] were 58000 ng/mL and 25000 ng/mL, respectively. In addition, in data set [6], the AUC(0-t) at 6 h worked out at 6130 ng·h/mL. Also, the inhibition in vivo at 1 mg/kg in data set [20] came to 60%. The outcome in data set [21] and in [22] was inactive.

As for `Cc1ccc(-c2ccc(/C=C/[C@H]3[C@@H]4CC[C@@H](O)C[C@H]4C[C@H]4C(=O)O[C@H](C)[C@@H]34)nc2)cc1`, the IC50 in data set [1] was determined as 1370 nM.

Turning to `C[C@H]1OC(=O)[C@@H]2C[C@@H]3C[C@@H](O)CC[C@H]3[C@H](/C=C/c3ccc(-c4cccc(C(F)(F)F)c4)cn3)[C@H]12`, the concentration for half-maximal inhibition (IC50) in [1] worked out at 23 nM. For the same compound, the AUC(0-t) at 24 h in [2] stood at 18000 ng·h/mL; in data set [18] it was 73 ng·h/mL. The compound also gave an AUC at 24 h in data set [3] of 81000 ng·h/mL. Besides, the Cmax worked out at 11000 ng/mL in data set [4] and 47000 ng/mL in data set [5]. The compound further showed an exposure AUC(0-t) at 6 h in data set [6] of 3150 ng·h/mL. Further, the outcome in data set [19] was Active.

`C[C@H]1OC(=O)[C@@H]2C[C@@H]3C[C@H](O)CC[C@H]3[C@H](/C=C/c3ccc(-c4cccc(F)c4)cn3)[C@H]12` yielded an IC50 in data set [1] of 28 nM.

`C[C@H]1OC(=O)[C@@H]2C[C@@H]3CC(F)(F)CC[C@H]3[C@H](/C=C/c3ccc(-c4cccc(C(F)(F)F)c4)cn3)[C@H]12` yielded an IC50 in data set [1] of 37 nM. The compound further showed an AUC(0-t) at 6 h in data set [23] of 1200 ng·h/mL. Moreover, the solubility in [24] was found to be 5 µM (≈ 2.46 µg/mL).

As for `C[C@H]1OC(=O)[C@@H]2C[C@@H]3C[C@H](O)CC[C@H]3[C@H](/C=C/c3ccc(-c4ccc(F)cc4)cn3)[C@H]12`, the IC50 in data set [1] worked out at 829 nM.

`C[C@H]1OC(=O)[C@@H]2C[C@@H]3C[C@H](O)CC[C@H]3[C@H](/C=C/c3ccc(-c4cc(Cl)ccc4Cl)cn3)[C@H]12` showed an IC50 in data set [1] of 97 nM.
